Assay [1] addresses T1, Adrenergic receptor alpha-1 (Rattus norvegicus, UniProt P15823+P23944+P43140).
T1 sequence (P15823 whole entry): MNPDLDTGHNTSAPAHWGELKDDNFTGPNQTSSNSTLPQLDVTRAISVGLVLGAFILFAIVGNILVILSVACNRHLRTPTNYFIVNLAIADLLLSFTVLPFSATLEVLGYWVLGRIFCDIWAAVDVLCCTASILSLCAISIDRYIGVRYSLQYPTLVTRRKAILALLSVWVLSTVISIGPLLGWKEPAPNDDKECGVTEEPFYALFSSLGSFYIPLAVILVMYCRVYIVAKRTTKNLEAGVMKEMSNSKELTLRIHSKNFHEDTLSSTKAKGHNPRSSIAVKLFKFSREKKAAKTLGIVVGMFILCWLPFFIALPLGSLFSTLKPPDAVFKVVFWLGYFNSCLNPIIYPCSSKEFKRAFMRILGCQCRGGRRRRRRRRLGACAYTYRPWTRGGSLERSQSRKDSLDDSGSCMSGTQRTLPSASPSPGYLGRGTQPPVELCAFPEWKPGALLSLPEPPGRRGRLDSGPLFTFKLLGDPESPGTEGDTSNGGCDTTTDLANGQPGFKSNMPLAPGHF
T1 sequence (P23944 whole entry): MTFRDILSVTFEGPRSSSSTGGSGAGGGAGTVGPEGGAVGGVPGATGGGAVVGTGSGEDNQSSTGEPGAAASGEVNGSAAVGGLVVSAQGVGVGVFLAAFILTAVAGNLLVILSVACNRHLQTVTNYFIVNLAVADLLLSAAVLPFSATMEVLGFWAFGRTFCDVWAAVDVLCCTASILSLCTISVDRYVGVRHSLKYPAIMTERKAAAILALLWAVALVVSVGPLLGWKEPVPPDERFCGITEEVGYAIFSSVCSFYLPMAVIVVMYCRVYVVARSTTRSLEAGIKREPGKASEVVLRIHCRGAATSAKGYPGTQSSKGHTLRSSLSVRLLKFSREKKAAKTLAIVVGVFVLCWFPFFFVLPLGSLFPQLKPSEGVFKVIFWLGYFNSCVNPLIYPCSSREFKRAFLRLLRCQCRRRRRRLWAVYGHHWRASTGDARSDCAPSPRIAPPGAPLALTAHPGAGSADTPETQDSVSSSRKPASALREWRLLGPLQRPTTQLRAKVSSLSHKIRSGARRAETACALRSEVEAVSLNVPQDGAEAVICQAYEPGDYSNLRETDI
T1 sequence (P43140 whole entry): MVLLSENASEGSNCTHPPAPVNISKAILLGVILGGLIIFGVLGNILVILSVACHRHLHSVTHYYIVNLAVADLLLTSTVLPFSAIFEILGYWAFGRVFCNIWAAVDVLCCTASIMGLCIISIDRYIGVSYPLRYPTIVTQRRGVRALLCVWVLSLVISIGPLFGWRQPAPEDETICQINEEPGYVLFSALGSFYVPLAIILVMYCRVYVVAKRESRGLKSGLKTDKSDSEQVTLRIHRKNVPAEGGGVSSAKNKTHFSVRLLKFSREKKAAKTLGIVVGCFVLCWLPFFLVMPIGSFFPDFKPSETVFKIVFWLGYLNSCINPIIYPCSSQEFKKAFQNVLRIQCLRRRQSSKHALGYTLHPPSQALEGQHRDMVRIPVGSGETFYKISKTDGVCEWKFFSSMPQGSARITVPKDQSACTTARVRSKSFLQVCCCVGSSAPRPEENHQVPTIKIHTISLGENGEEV
Description: 50% Molar effective concentration for agonistic activity against Alpha-1 adrenergic receptor in rat aorta. It counts as functional, tissue-based. The essentials: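 Aorta from rats of 150-300 g, either sex. Tissue checked with 30 nM phenylephrine, then a cumulative phenylephrine curve. After 90 min the test agent was added cumulatively. Contraction expressed as % of the maximum to 1 µM phenylephrine (= 100%). EC50 is the molar 50% effective concentration; Emax is the maximal response relative to phenylephrine.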

A short description of assay [2]: Antagonistic activity against alpha2 adrenoceptor in human blood platelets expressed as IC50(medetomidine)/IC50(analog). It counts as functional. The essentials: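 Human platelet-rich plasma; inhibitor at various concentrations added 1 min before triggering aggregation with epinephrine (30-100 µM); aspirin 1 mM routinely added to study the primary-wave aggregation response.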

A short description of assay [3]: Alpha 2 antagonistic adrenoceptor activity in human blood platelets Potency ratio: IC50(medetomidine)/IC50(analog). It counts as functional. Put shortly:
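Inhibition of epinephrine (30-100 µM)-induced primary-wave aggregation in aspirin (1 mM)-treated human platelet-rich plasma, with inhibitor added 1 min before agonist.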

Two compounds from ChEMBL document CHEMBL1129251 (J Med Chem, 1996) can be followed below.

In the case of `CC(c1c[nH]cn1)c1cccc2ccccc12` (stereo not drawn), in assay [1], the EC50 (usually the midpoint of the concentration-response curve) amounted to 153 nM. Also, in assay [2], the Potency ratio is reported as 0.69.
As for `c1ccc2c3c(ccc2c1)CCCC3c1c[nH]cn1` (stereo not drawn), the Potency ratio in assay [3] is recorded as 0.03.
